Only some compounds are listed: those with a hit (about 1.8% of all), similar ones and a draw of the others.
EBI2 antag: antagonists of human EBI2 receptor; AID 651636; inhibition, % at 5 µM; EBI2 beta-arrestin recruitment, luminescence, 7a,25-OHC stimulated; actives 0.81% (n = 360,000); P32249; in the data active = inhibition above about 38%;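 also: enzyme fragment complementation signal reports receptor beta-arrestin coupling in cells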
Beta2AR agonist: agonists of human beta-2 adrenergic receptor inducing internalization | Am2.2-beta2AR cells, FAP receptor internalization, flow cytometry | response, % (no concentration beside the values) | actives 0.43% (n = 340,000) | AID 504454;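 active = response above a set limit, near 3 SD of response in nonfluorescent compounds, cut at about 42% in these data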
CCR6 antag: blocks CCL20-driven beta-arrestin recruitment at human CCR6; CHO-K1 CCR6 PathHunter beta-arrestin, luminescence, CCL20-stimulated; inhibition, % at 20 µM; actives 0.49% (n = 340,000); AID 493098;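 active = compounds whose inhibition of the agonist-driven luminescence signal at 20 µM reaches about 50%, limit read from the data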;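 also: cells stimulated with CCL20 at 14 nM final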
APJ antagonist: blocks the human apelin receptor APJ. P35414. CHO-K1 APJ beta-arrestin complementation, luminescence. inhibition, % at 20 µM. actives 0.32% (n = 330,000). AID 2521;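 active = inhibition above about 40% at 20 µM, limit read from the data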;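 also: cells challenged with 10 nM apelin-13 agonist together with compound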
APJ ag: APJ receptor agonism; P35414; CHO-K1 APJ PathHunter beta-arrestin, luminescence; 0% DMSO wells, 100% apelin; activation, % at 20 µM; actives 0.11% (n = 330,000); AID 2520;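 active = activation more than six SD over the plate average, tested at 20 µM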
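Incubation: overnight seeding, 90 min compound at 25 °C, 1 h detection; test system: PathHunter CHO-K1 APJ (AGTRL-1) beta-arrestin reporter cells; amount: 1000 cells/well; doses: one dose, 20 µM compound, 1% DMSO; measured by: beta-gal luminescence; measure: agonist-driven arrestin binding to APJ; benchmarks: negative DMSO alone, positive Apelin-13 at 10 nM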
CXCR6 block: CXCR6 (human) receptor inhibition | inhibition, % at 20 µM | actives 0.36% (n = 360,000) | CHO-K1 PathHunter CXCR6 beta-arrestin, luminescence | AID 602244; in the data active = inhibition above about 34%, passing the limit was not always enough;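 also: antagonist mode with CXCL16 agonist at 10 nM final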
Target sequence (O00574 whole entry, looked up): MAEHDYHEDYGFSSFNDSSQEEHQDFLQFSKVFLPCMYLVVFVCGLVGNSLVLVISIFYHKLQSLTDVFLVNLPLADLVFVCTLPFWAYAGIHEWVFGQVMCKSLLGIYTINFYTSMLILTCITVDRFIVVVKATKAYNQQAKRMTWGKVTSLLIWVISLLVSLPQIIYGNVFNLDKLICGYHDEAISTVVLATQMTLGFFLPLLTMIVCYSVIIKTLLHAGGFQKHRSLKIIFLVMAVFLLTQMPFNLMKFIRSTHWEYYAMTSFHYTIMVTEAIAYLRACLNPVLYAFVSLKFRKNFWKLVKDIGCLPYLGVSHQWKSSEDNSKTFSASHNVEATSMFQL
Numbers stand for hits; n = inactive; x = not tested or not shown; ! = not active in a repeat.

SMILES	EBI2 antag	Beta2AR agonist	CCR6 antag	APJ antagonist	APJ ag	CXCR6 block
Cc1cc(C)c(S(=O)(=O)/N=C2/C=C(Sc3ncn[nH]3)C(=O)c3ccccc32)cc1C	n	49	79	x	x	46
CN(C)/C=N/C(=S)Nc1ccccc1Cl	n	n	n	n	n	n
O=C1NC(=O)C2(CCc3ccccc32)N1 (centres undefined)	n	n	n	n	n	n
CCN1/C(=C/C=C/c2oc3ccc(-c4ccccc4)cc3[n+]2CC)Oc2ccc(-c3ccccc3)cc21	n	x	60	n	n	n
O=C(N/N=C/c1ccc(Cl)cc1)c1sccc1OCc1ccc(F)cc1	n	55	n	n	n	n
Cc1ccc(N2CC(C(=O)N3CCN(c4ccccn4)CC3)CC2=O)cc1 (centres undefined)	n	n	n	x	x	n
Cn1c(=S)[nH]c(=O)c2ncc(=O)[nH]c21	n	n	n	n	n	n
CSC1=NC(C)(C)C=C(/C=C/c2ccc(Cl)cc2Cl)N1	n	n	n	n	n	n
CCN(CC)S(=O)(=O)c1ccc2oc(C(=O)NCc3ccc(C)cc3)c(C)c2c1	70	n	n	n	n	n
CCCCn1nnnc1C(c1ccnc2ccccc12)N1CCN(C/C=C/c2ccccc2)CC1 (centres undefined)	n	x	x	x	x	n
CCOC(=O)/C=C(\C)Sc1cc(O)c2ccccc2c1O	n	46	x	x	x	n
CCN(CC)S(=O)(=O)c1cc(NC(=O)Cn2ncc(Cl)c(Cl)c2=O)ccc1C	n	46	n	n	n	n
CCCCN(CCCC)S(=O)(=O)c1ccc(NC(=O)Cc2cccs2)cc1	n	51	n	n	n	n
COc1ccc(Cl)cc1NC(=O)COC(=O)C1COc2ccccc2O1 (centres undefined)	n	n	n	n	n	n
CCOC(=O)C1=NNC(C(=O)c2ccc(Cl)cc2)C1c1ccc(OC)cc1 (centres undefined)	n	n	n	65	n	n
CCOc1ccc2nc(NC(=O)c3ccccn3)sc2c1	60	n	79	79	n	58
CC(=O)N1c2ccc(S(=O)(=O)NCC3CCC(C(=O)NCc4ccc(C)o4)CC3)cc2CC1C (centres undefined)	n	n	n	n	n	n
Cc1cc(-c2ccc(N=Nc3c(S(=O)(=O)O)cc4cc(S(=O)(=O)O)cc(N)c4c3O)c(C)c2)ccc1N=Nc1c(S(=O)(=O)O)cc2cc(S(=O)(=O)O)cc(N)c2c1O	x	x	x	78	n	x
O=C1S/C(=C\c2ccc(N3CCOCC3)o2)C(=O)N1Cc1ccc(F)cc1	47	n	n	n	n	n
CCOC(=O)C1=C(N)n2c(s/c(=C\c3ccco3)c2=O)=C(C(=O)OC(C)C)C1c1ccco1 (centres undefined)	n	65	n	n	n	n
Cc1ccc(-c2oc3ccccc3c(=O)c2O)cc1	n	n	n	n	n	52
CC(=O)/C=C\c1ccccc1OC(=O)c1cc2ccccc2oc1=O	n	n	n	n	n	n
CC1CCc2c(sc3ncnc(SCC(=O)N(C)C4CCS(=O)(=O)C4)c23)C1 (centres undefined)	n	n	n	n	n	n
O=C(NCc1ccco1)c1ccc2nccnc2c1	n	n	n	n	n	n
N#CC1=C(N)Oc2nc(-c3ccccc3)[nH]c2C1c1cccnc1 (centres undefined)	n	n	n	n	n	n
SMILES	EBI2 antag	Beta2AR agonist	CCR6 antag	APJ antagonist	APJ ag	CXCR6 block
COc1cccc(CNC(=O)[C@@H]2CCCN2C(=O)[C@@H]2CCCN2C(=O)c2cccc(OC)c2)c1	n	x	x	x	x	n
Cc1ccc(C(=O)COC(=O)CCC(=O)Nc2cc(Cl)ccc2Cl)cc1[N+](=O)[O-]	n	n	62	n	n	n
O=C(NCCc1ccccc1)c1coc(=O)c(Br)c1	n	n	n	n	n	n
COc1cc(C(=O)NC(=S)N2CCCCCC2)cc(OC)c1OC	n	n	n	n	n	n
N#Cc1c(N2CCN(C(=O)c3ccccc3)CC2)nc(-c2ccccc2)c2c1CCCC2	n	n	50	n	n	n
CC[C@@H](C(=O)[C@@H](C)[C@@H](O)[C@H](C)CCc1ccc(C)c(O)c1C(=O)O)[C@H]1O[C@](CC)([C@H]2CC[C@](O)(CC)[C@H](C)O2)C[C@@H]1C	n	86	n	n	n	n
O=c1oc2ccccc2c(O)c1/C=C1\C=Nc2ccccc21	n	48	n	n	n	n
CC(C)(C)C1CCC(=NNC(=S)NCc2ccccc2)CC1 (centres undefined)	n	n	52	n	n	n
Cc1ccc(C)c(CSc2nnc(-c3cccs3)n2Cc2ccco2)c1	n	67	n	n	n	n
CCOC(=O)c1[nH]c(C)c(C(=O)OCCN2C(=O)c3ccccc3C2=O)c1C	n	n	n	n	n	n
COC1=CC(=O)OC(c2ccccc2C(F)(F)F)C1 (centres undefined)	n	x	x	x	x	x
CCCS(=O)(=O)NC(=O)C1(C)CCCN(C(=O)c2ccccc2OC(F)(F)F)C1 (centres undefined)	n	x	x	x	x	n
O=[N+]([O-])c1ccccc1Nc1ccccc1	n	n	n	n	n	n
COc1ccc(NC(=O)CN2C(=O)NC3(CCCc4ccccc43)C2=O)c(OC)c1 (centres undefined)	n	n	n	n	n	n
CCOc1cc(/C=C2\SC(=S)N(NC(=O)c3cccnc3)C2=O)ccc1O	n	n	n	44	n	n
O=C(c1ccccc1Cl)N1CCC(n2cccc2)CC1	n	n	n	n	n	n
O=C(CCCCCNc1nc(=S)[nH]c2ccccc12)NCCc1c[nH]c2ccccc12	n	n	n	n	n	n
O=[N+]([O-])c1ccc(-c2c(O)c3ccccc3c3nc4ccccc4nc23)cc1	n	n	76	n	n	n
CCOC(=O)c1ccc(NC(=O)Cn2ncc(Cl)c(Cl)c2=O)cc1	n	74	n	n	n	n
CC(C)c1c(O)ccc2c1CC[C@H]1C(C)(C)CCC[C@]21C	53	n	n	x	x	n
O=C(/C=C/c1ccc2c(c1)OCCO2)N1CCN(c2ccc(F)cc2)CC1	44	n	n	n	n	n
O=C1c2cccc3cccc(c23)C(=O)N1CC1CCN(CC(O)COc2ccc3ccccc3c2)CC1 (centres undefined)	57	82	n	n	n	n
CCOC(=O)C1(CC)Oc2ccccc2C(c2ccc(OC)cc2)=C1C(=O)OC (centres undefined)	n	n	n	x	x	48
CCC(=O)c1ccc(N2CCN(C(=O)c3ccc(Br)cc3)CC2)c(F)c1	57	n	n	n	n	n
COc1cc(NC(=O)C(c2ccccc2)c2ccccc2)c(C(=O)O)cc1OC	n	n	n	n	n	n
CCn1nc(NS(=O)(=O)c2ccc(NC(C)=O)cc2)c2cc3cccc(C)c3nc21	n	n	n	n	n	n
C=CCn1c(=O)c2ccccc2n2c(SCC(=O)/C(C#N)=C(\C)N)nnc12	n	65!	n	n	n	n
CN(C)c1ccc(/C=N/N=C2/NC(=O)/C(=C/c3ccc([N+](=O)[O-])cc3)S2)cc1	n	n	53	n	n	n
Cc1ccc(S(=O)(=O)N[C@@H](C)C(=O)OCC(=O)N2c3ccccc3NC(=O)C2(C)C)cc1	n	n	n	n	n	n
Cc1ccc(S(=O)(=O)N2CCCCC2)cc1NC(=O)Cn1cnnn1	n	n	n	n	n	n
